Experimental data taken from PMC3149718 (Molecular and cellular biochemistry, 2011).
Changes are numbered by the printed parent chain.

What was measured:
[1] = biological target: T1, 89-residue L-CPTI C-terminal peptide, W391A mutant (Rattus norvegicus, UniProt P32198, W391A); test: FRET from CPTI aromatic amino acids to bound cis-parinaroyl-CoA; format: binding
T1 sequence (P32198 381-469 W391A): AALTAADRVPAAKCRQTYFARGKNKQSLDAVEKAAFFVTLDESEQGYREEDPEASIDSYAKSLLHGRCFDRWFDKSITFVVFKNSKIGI
Summary of the method: (§1)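 Peptide (0.1 µM in PBS, pH 7.4) was titrated with cis-parinaroyl-CoA at 24°C (0–1000 nM in methods; 0–250 nM in legend), with excitation at 280 nm and a 300–450 nm scan. Spectra were background-corrected and each averaged from 5 replicates. […] Distance was obtained by the Förster equation. Values are mean ± SE, n=5.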

[2] = biological target: T2, 89-residue L-CPTI C-terminal peptide, wild-type (WT) (Rattus norvegicus, UniProt P32198); test: as above; format: binding
T2 sequence (P32198 381-469): T1 sequence (P32198 381-469 W391A) with A11W
Summary of the method: as §1

[3] = biological target: T1, 89-residue L-CPTI C-terminal peptide, W391A mutant; test: Direct binding of fluorescent cis-parinaroyl-CoA
[4] = biological target: T3, 89-residue L-CPTI C-terminal peptide, W452A mutant (Rattus norvegicus, UniProt P32198, W452A); test: Direct binding of fluorescent cis-parinaroyl-CoA
T3 sequence (P32198 381-469 W452A): T1 sequence (P32198 381-469 W391A) with A11W, W72A

[5] = biological target: T3, 89-residue L-CPTI C-terminal peptide, W452A mutant; test: FRET from CPTI aromatic amino acids to bound cis-parinaroyl-CoA; format: binding
Summary of the method: as §1

[6] = biological target: T3, 89-residue L-CPTI C-terminal peptide, W452A mutant; test: Displacement of bound cis-parinaroyl-CoA by palmitoyl-CoA; format: binding; conditions: mutant peptides (W452A), range given for both mutants
Summary of the method: (§2)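 Purified 89-residue peptide (0.1 µM in PBS, pH 7.4) was preincubated with 50 nM cis-parinaroyl-CoA for 5 min at 24°C. It was then titrated with palmitoyl-CoA (0–150 nM stated for WT). Excitation was 310 nm and emission was read at 426 nm. Displacement was taken from the fall in fluorescence and plotted as percent change, and Ki was then calculated.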

[7] = biological target: T2, 89-residue L-CPTI C-terminal peptide, wild-type (WT); test: as above; format: binding; conditions: palmitoyl-CoA 0–150nM
Summary of the method: as §2

[8] = biological target: T1, 89-residue L-CPTI C-terminal peptide, W391A mutant; test: as above; format: binding; conditions: mutant peptides (W391A), range given for both mutants
Summary of the method: as §2

[9] = biological target: T3, 89-residue L-CPTI C-terminal peptide, W452A mutant; test: Quenching of intrinsic aromatic amino acid fluorescence by palmitoyl-CoA; format: binding; conditions: read-out: Quenching Kd, quenching of aromatic amino acid fluorescence of 0.1 µM W452A peptide
[10] = biological target: T1, 89-residue L-CPTI C-terminal peptide, W391A mutant; test: as above; format: binding; conditions: read-out: Quenching Kd, quenching of aromatic amino acid fluorescence of 0.1 µM W391A peptide

| Structure (SMILES) | Donor Emission R (intermolecular distance) ([1]; from donor (W391A) quenching) [Å] | Kd ([1]; read-out: Donor Emission Kd, from decrease in donor (W391A) fluorescence) [nM] | intermolecular distance determined from the increased acceptor fluorescence ([2]; CPTI WT, acceptor (cis-parinaroyl-CoA) fluorescence) [Å] | Donor Emission R (intermolecular distance) ([2]; from donor (CPTI WT) quenching, Förster equation) [Å] | Kd ([2]; read-out: Donor Emission Kd, from decrease in donor (CPTI WT) fluorescence) [nM] | binding affinity weaker than WT ([3]; mutant (W391A) versus WT, range given for both mutants) | Kd ([3]; read-out: Cpn-CoA Kd, W391A peptide 0.1 µM, PBS pH 7.4, 24°C, direct fluorescence) [nM] | binding affinity weaker than WT ([4]; mutant (W452A) versus WT, range given for both mutants) | Kd ([4]; read-out: Cpn-CoA Kd, W452A peptide 0.1 µM, PBS pH 7.4, 24°C, direct fluorescence) [nM] | Donor Emission R (intermolecular distance) ([5]; from donor (W452A) quenching) [Å] | Kd ([5]; read-out: Donor Emission Kd, from decrease in donor (W452A) fluorescence) [nM] | cis-parinaroyl-CoA displacement [6] | displacement of cis-parinaroyl-CoA [7] | cis-parinaroyl-CoA displacement [8] | Kd [9] [nM] | Kd [10] [nM] |
| --- | --- | --- | --- | --- | --- | --- | --- | --- | --- | --- | --- | --- | --- | --- | --- | --- |
| CC/C=C/C=C\C=C/C=C/CCCCCCCC(=O)SCCNC(=O)CCNC(=O)[C@H](O)C(C)(C)COP(=O)(O)OP(=O)(O)OC[C@H]1O[C@@H](n2cnc3c(N)ncnc32)[C@H](O)[C@@H]1OP(=O)(O)O (relative stereo) [cis-parinaroyl-CoA] | 23.9 ± 0.6 | 88 ± 9 | 38±1 | 28 ± 1 | 35 ± 10 | 5–7 fold | 52 ± 8 | 5–7 fold | 67 ± 10 | 24.3 ± 0.6 | 51 ± 5 | – | – | – | – | – |
| CCCCCCCCCCCCCCCC(=O)SCCNC(=O)CCNC(=O)[C@H](O)C(C)(C)COP(=O)(O)OP(=O)(O)OC[C@H]1O[C@@H](n2cnc3c(N)ncnc32)[C@H](O)[C@@H]1OP(=O)(O)O [palmitoyl-CoA] | – | – | – | – | – | – | – | – | – | – | – | 50–60% | approximately 70% | 50–60% | 16 ± 2 | 9 ± 1 |
